# Measured values reported in ChEMBL document CHEMBL4689842, “EUbOPEN Chemogenomics Library wave 1” (2021).
# Tested on: U2OS
# Assay: Multiplex assay against U2OS
# Format: toxicity, cell-based
# Conditions: human
# Method in brief: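 With compound added, live cells were imaged on a CQ1 microscope at 37°C and 5% CO2; staining with Hoechst33342, BioTracker Green Microtubule Cytoskeleton Dye, MitoTracker Red and Annexin V Alexa Fluor 680 had been done at seeding. The CellPathfinder machine-learning gating scheme split cells into Hoechst high-intensity objects or normal cells, normal cells into healthy, pyknosed or fragmented nuclei, and pyknosed cells into mitotic or apoptotic. The tubulin, mitochondrial-mass and membrane-permeability phenotypes are per cents of healthy-nucleus cells.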
# [1] = 12 h, 1 µM, compound concentration 1 uM, replicate 1
# [2] = 12 h, 1 µM, compound concentration 1 uM, replicate 2
# [3] = 12 h, 10 µM, compound concentration 10 uM, replicate 1
# [4] = 12 h, 10 µM, compound concentration 10 uM, replicate 2
# [5] = 24 h, 1 µM, compound concentration 1 uM, replicate 1
# [6] = 24 h, 1 µM, compound concentration 1 uM, replicate 2
# [7] = 24 h, 10 µM, compound concentration 10 uM, replicate 1
# [8] = 24 h, 10 µM, compound concentration 10 uM, replicate 2
structure (smiles),measurement,setting,value
CNC(=O)c1ccc(Nc2nc(OC3CCCC3)c3c(-c4ccc5nc(C)oc5c4)c[nH]c3n2)c(OC)c1,Population Apoptotic (%),[1],36%
same,Population Fragmented Nuclei (%),[1],10%
same,Population Healthy Nuclei (%),[1],64%
same,Population Hoechst High Intensity Objects (%),[1],2%
same,Population Membrane Permeable-Phenotype (%),[1],58%
same,Population Mitochondria Different-Phenotype (%),[1],45%
same,Population Mitotic Cells (%),[1],63%
same,Population Normal (%),[1],97%
same,Population Pyknosed Nuclei (%),[1],25%
same,Population Apoptotic (%),[2],30%
same,Population Fragmented Nuclei (%),[2],14%
same,Population Healthy Nuclei (%),[2],72%
same,Population Hoechst High Intensity Objects (%),[2],6%
same,Population Membrane Permeable-Phenotype (%),[2],63%
same,Population Mitochondria Different-Phenotype (%),[2],40%
same,Population Mitotic Cells (%),[2],70%
same,Population Normal (%),[2],93%
same,Population Pyknosed Nuclei (%),[2],13%
same,Population Tubulin-Different-Phenotype (%),[2],100%
same,Population Apoptotic (%),[3],30%
same,Population Fragmented Nuclei (%),[3],1%
same,Population Healthy Nuclei (%),[3],87%
same,Population Hoechst High Intensity Objects (%),[3],1%
same,Population Membrane Permeable-Phenotype (%),[3],62%
same,Population Mitochondria Different-Phenotype (%),[3],18%
same,Population Mitotic Cells (%),[3],70%
same,Population Normal (%),[3],98%
same,Population Pyknosed Nuclei (%),[3],11%
same,Population Tubulin-Different-Phenotype (%),[3],90%
same,Population Apoptotic (%),[4],25%
same,Population Fragmented Nuclei (%),[4],22%
same,Population Healthy Nuclei (%),[4],72%
same,Population Hoechst High Intensity Objects (%),[4],22%
same,Population Membrane Permeable-Phenotype (%),[4],54%
same,Population Mitochondria Different-Phenotype (%),[4],26%
same,Population Mitotic Cells (%),[4],75%
same,Population Normal (%),[4],77%
same,Population Pyknosed Nuclei (%),[4],4%
same,Population Tubulin-Different-Phenotype (%),[4],65%
same,Population Apoptotic (%),[5],89%
same,Population Fragmented Nuclei (%),[5],12%
same,Population Healthy Nuclei (%),[5],8%
same,Population Hoechst High Intensity Objects (%),[5],5%
same,Population Membrane Permeable-Phenotype (%),[5],92%
same,Population Mitochondria Different-Phenotype (%),[5],84%
same,Population Mitotic Cells (%),[5],10%
same,Population Normal (%),[5],94%
same,Population Pyknosed Nuclei (%),[5],79%
same,Population Tubulin-Different-Phenotype (%),[5],100%
same,Population Apoptotic (%),[6],60%
same,Population Fragmented Nuclei (%),[6],25%
same,Population Healthy Nuclei (%),[6],48%
same,Population Hoechst High Intensity Objects (%),[6],11%
same,Population Membrane Permeable-Phenotype (%),[6],65%
same,Population Mitochondria Different-Phenotype (%),[6],73%
same,Population Mitotic Cells (%),[6],40%
same,Population Normal (%),[6],88%
same,Population Pyknosed Nuclei (%),[6],25%
same,Population Apoptotic (%),[7],43%
same,Population Fragmented Nuclei (%),[7],6%
same,Population Healthy Nuclei (%),[7],73%
same,Population Hoechst High Intensity Objects (%),[7],1%
same,Population Membrane Permeable-Phenotype (%),[7],43%
same,Population Mitochondria Different-Phenotype (%),[7],18%
same,Population Mitotic Cells (%),[7],56%
same,Population Normal (%),[7],98%
same,Population Pyknosed Nuclei (%),[7],20%
same,Population Tubulin-Different-Phenotype (%),[7],71%
same,Population Apoptotic (%),[8],62%
same,Population Fragmented Nuclei (%),[8],23%
same,Population Healthy Nuclei (%),[8],67%
same,Population Hoechst High Intensity Objects (%),[8],14%
same,Population Membrane Permeable-Phenotype (%),[8],30%
same,Population Mitochondria Different-Phenotype (%),[8],28%
same,Population Mitotic Cells (%),[8],37%
same,Population Normal (%),[8],85%
same,Population Pyknosed Nuclei (%),[8],8%
same,Population Tubulin-Different-Phenotype (%),[8],55%
